Measurements: ChEMBL document CHEMBL1123716, “Synthesis and tumor uptake of 5-halo-1-(2'-fluoro-2'-deoxy-beta-D-ribofuranosyl)[2-14C]uracils” (J Med Chem, 1987)

Tests used:
[1] = tested on: Mus musculus; assay: Tissue distribution in BDF1 female mice bearing an implanted lewis lung tumor after intravenous injection in heart at 2 h.; format: ADME, organism-based; conditions: in vivo
Outline: (§1)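 Female BDF1 mice (18–20 g) with implanted Lewis lung tumor received the 2-14C compound by tail vein, 23–193 kBq in normal saline, reconstituted from a dry film just before use. Animals were killed at set times and tissues taken for 14C counting by combustion and liquid scintillation. Values are percent injected dose per gram wet tissue, mean ± standard deviation, six animals.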

[2] = tested on: Mus musculus; assay: Tissue distribution in BDF1 female mice bearing an implanted lewis lung tumor after intravenous injection in liver at 2 h.; format: ADME, organism-based; conditions: in vivo
Outline: (§2)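 Female BDF₁ mice (18–20 g) carrying transplanted Lewis lung tumor received 23–193 kBq of the [2-¹⁴C]-labeled nucleoside in normal saline via tail vein. The compound was stored as a dry film and reconstituted just before use. Animals were killed at set times, and tissue ¹⁴C was measured by combustion and liquid scintillation. Values are mean ± SD % injected dose per gram of wet tissue, n = 6.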

[3] = tested on: Mus musculus; assay: Tissue distribution in BDF1 female mice bearing an implanted lewis lung tumor after intravenous injection in liver at 0.5 h.; format: ADME, organism-based; conditions: in vivo; outline: as §2
[4] = tested on: Mus musculus; assay: Tissue distribution in BDF1 female mice bearing an implanted lewis lung tumor after intravenous injection in lung at 4 h; format: ADME, organism-based; conditions: in vivo; outline: as §2
[5] = tested on: Mus musculus; assay: Tissue distribution in BDF1 female mice bearing an implanted lewis lung tumor after intravenous injection in blood at 1 h.; format: ADME, organism-based; conditions: in vivo; outline: as §1
[6] = tested on: Mus musculus; assay: Tissue distribution in BDF1 female mice bearing an implanted lewis lung tumor after intravenous injection in heart at 8 h.; format: ADME, organism-based; conditions: in vivo; outline: as §1
[7] = tested on: Mus musculus; assay: Tissue distribution in BDF1 female mice bearing an implanted lewis lung tumor after intravenous injection in muscle at 8 h.; format: ADME, organism-based; conditions: in vivo; outline: as §2
[8] = tested on: Mus musculus; assay: Tissue distribution in BDF1 female mice bearing an implanted lewis lung tumor after intravenous injection in liver at 4 h.; format: ADME, organism-based; conditions: in vivo; outline: as §2
[9] = tested on: Mus musculus; assay: Tissue distribution in BDF1 female mice bearing an implanted lewis lung tumor after intravenous injection in heart at 0.5 h.; format: ADME, organism-based; conditions: in vivo; outline: as §1
[10] = tested on: Mus musculus; assay: Tissue distribution in BDF1 female mice bearing an implanted lewis lung tumor after intravenous injection in stomach at 2 h.; format: ADME, organism-based; conditions: in vivo; outline: as §2
[11] = tested on: Mus musculus; assay: Tissue distribution in BDF1 female mice bearing an implanted lewis lung tumor after intravenous injection in spleen at 4 h.; format: ADME, organism-based; conditions: in vivo; outline: as §2
[12] = tested on: Mus musculus; assay: Tissue distribution in BDF1 female mice bearing an implanted lewis lung tumor after intravenous injection in muscle at 2 h.; format: ADME, organism-based; conditions: in vivo; outline: as §2
[13] = tested on: Mus musculus; assay: Tissue distribution in BDF1 female mice bearing an implanted lewis lung tumor after intravenous injection in liver at 24 h.; format: ADME, organism-based; conditions: in vivo; outline: as §2
[14] = tested on: Mus musculus; assay: Tissue distribution in BDF1 female mice bearing an implanted lewis lung tumor after intravenous injection in kidney at 0.5 h.; format: ADME, organism-based; conditions: in vivo; outline: as §1
[15] = tested on: Mus musculus; assay: Tissue distribution in BDF1 female mice bearing an implanted lewis lung tumor after intravenous injection in liver at 0.25 h.; format: ADME, organism-based; conditions: in vivo; outline: as §2
[16] = tested on: Mus musculus; assay: Tissue distribution in BDF1 female mice bearing an implanted lewis lung tumor after intravenous injection in skin at 4 h.; format: ADME, organism-based, Skin of body; conditions: in vivo; outline: as §2
[17] = tested on: Mus musculus; assay: Tissue distribution in BDF1 female mice bearing an implanted lewis lung tumor after intravenous injection in stomach at 0.25 h; format: ADME, organism-based; conditions: in vivo; outline: as §2
[18] = tested on: Mus musculus; assay: Tissue distribution in BDF1 female mice bearing an implanted lewis lung tumor after intravenous injection in blood at 24 h.; format: ADME, organism-based; conditions: in vivo; outline: as §1
[19] = tested on: Mus musculus; assay: Tissue distribution in BDF1 female mice bearing an implanted lewis lung tumor after intravenous injection in bone at 1 h.; format: ADME, organism-based; conditions: in vivo; outline: as §1
[20] = tested on: Mus musculus; assay: Tissue distribution in BDF1 female mice bearing an implanted lewis lung tumor after intravenous injection in lung at 0.5 h.; format: ADME, organism-based; conditions: in vivo; outline: as §2
[21] = tested on: Mus musculus; assay: Tissue distribution in BDF1 female mice bearing an implanted lewis lung tumor after intravenous injection in kidney at 8 h.; format: ADME, organism-based; conditions: in vivo; outline: as §2
[22] = tested on: Mus musculus; assay: Tissue distribution in BDF1 female mice bearing an implanted lewis lung tumor after intravenous injection in lung at 1 h.; format: ADME, organism-based; conditions: in vivo; outline: as §2
[23] = tested on: Mus musculus; assay: Tissue distribution in BDF1 female mice bearing an implanted lewis lung tumor after intravenous injection in skin at 2 h.; format: ADME, organism-based, Skin of body; conditions: in vivo; outline: as §2
[24] = tested on: Mus musculus; assay: Tissue distribution in BDF1 female mice bearing an implanted lewis lung tumor after intravenous injection in blood at 2 h.; format: ADME, organism-based; conditions: in vivo; outline: as §1
[25] = tested on: Mus musculus; assay: Tissue distribution in BDF1 female mice bearing an implanted lewis lung tumor after intravenous injection in stomach at 24 h.; format: ADME, organism-based; conditions: in vivo; outline: as §2
[26] = tested on: Mus musculus; assay: Tissue distribution in BDF1 female mice bearing an implanted lewis lung tumor after intravenous injection in git(Section of intestine) at 0.5 h.; format: ADME, organism-based; conditions: in vivo; outline: as §1
[27] = tested on: Mus musculus; assay: Tissue distribution in BDF1 female mice bearing an implanted lewis lung tumor after intravenous injection in muscle at 24 h.; format: ADME, organism-based; conditions: in vivo; outline: as §2
[28] = tested on: Mus musculus; assay: Tissue distribution in BDF1 female mice bearing an implanted lewis lung tumor after intravenous injection in heart at 1 h.; format: ADME, organism-based; conditions: in vivo; outline: as §1
[29] = tested on: Mus musculus; assay: Tissue distribution in BDF1 female mice bearing an implanted lewis lung tumor after intravenous injection in spleen at 0.5 h.; format: ADME, organism-based; conditions: in vivo; outline: as §2
[30] = tested on: Mus musculus; assay: Tissue distribution in BDF1 female mice bearing an implanted lewis lung tumor after intravenous injection in muscle at 0.25 h; format: ADME, organism-based; conditions: in vivo; outline: as §2
[31] = tested on: Mus musculus; assay: Tissue distribution in BDF1 female mice bearing an implanted lewis lung tumor after intravenous injection in stomach at 1 h.; format: ADME, organism-based; conditions: in vivo; outline: as §2
[32] = tested on: Mus musculus; assay: Tissue distribution in BDF1 female mice bearing an implanted lewis lung tumor after intravenous injection in stomach at 4 h.; format: ADME, organism-based; conditions: in vivo; outline: as §2
[33] = tested on: Mus musculus; assay: Tissue distribution in BDF1 female mice bearing an implanted lewis lung tumor after intravenous injection in spleen at 2 h.; format: ADME, organism-based; conditions: in vivo; outline: as §2
[34] = tested on: Mus musculus; assay: Tissue distribution in BDF1 female mice bearing an implanted lewis lung tumor after intravenous injection in tumor at 0.25 h.; format: ADME, organism-based; conditions: in vivo
Outline: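 Female BDF1 mice (18–20 g) carrying a transplanted Lewis lung tumor were given 23–193 kBq of the [2-14C]-labelled nucleoside in normal saline by tail vein. Animals were killed at set times. Tissue 14C was counted by liquid scintillation, after combustion or directly. Values are percent of injected dose per gram wet tissue, as mean ± standard deviation of six animals.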

[35] = tested on: Mus musculus; assay: Radioactive constituent of other in urine at 8 hr time interval after intravenous injection into BDF1 female mice bearing lewis lung tumor; format: ADME, organism-based; conditions: in vivo
Outline: (§3)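 Radiolabeled nucleoside given in normal saline by tail vein, 23–193 kBq per mouse, to female BDF1 mice (18–20 g) carrying transplanted Lewis lung tumor. Urine was collected when the animals were killed. Components were identified by reverse-phase HPLC with UV at 256 nm on urine spiked with reference compounds, matched to liquid scintillation counts of the eluate. Each is reported as a percent of total urine radioactivity.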

[36] = Total urine activity excreted at 8 hr was estimated from the measurement of loss of tissue activity; format: ADME, tissue-based
[37] = tested on: Mus musculus; assay: Tissue distribution in BDF1 female mice bearing an implanted lewis lung tumor after intravenous injection in spleen at 0.25 h.; format: ADME, organism-based; conditions: in vivo; outline: as §2
[38] = tested on: Mus musculus; assay: Radioactive constituent of 5-fluorouracil in urine at 4 hr time interval after intravenous injection into BDF1 female mice bearing lewis lung tumor; format: ADME, organism-based; conditions: in vivo; outline: as §3
[39] = tested on: Mus musculus; assay: Radioactive constituent of other in urine at 2 hr time interval after intravenous injection into BDF1 female mice bearing lewis lung tumor; format: ADME, organism-based; conditions: in vivo; outline: as §3
[40] = tested on: Mus musculus; assay: Radioactive constituent of 5-fluorouracil in urine at 8 hr time interval after intravenous injection into BDF1 female mice bearing lewis lung tumor; format: ADME, organism-based; conditions: in vivo; outline: as §3
[41] = Total urine activity excreted at 4 hr was estimated from the measurement of loss of tissue activity; format: ADME, tissue-based
[42] = tested on: Mus musculus; assay: Radioactive constituent of uracil in urine at 8 hr time interval after intravenous injection into BDF1 female mice bearing lewis lung tumor; format: ADME, organism-based; conditions: in vivo; outline: as §3

Row | SMILES | Tissue distribution [1] | Tissue distribution [2] | Tissue distribution [3] | Tissue distribution [4] | Tissue distribution [5] | Tissue distribution [6] | Tissue distribution [7] | Tissue distribution [8] | Tissue distribution [9] | Tissue distribution [10] | Tissue distribution [11] | Tissue distribution [12] | Tissue distribution [13] | Tissue distribution [14] | Tissue distribution [15] | Tissue distribution [16] | Tissue distribution [18] | Tissue distribution [19] | Tissue distribution [20] | Tissue distribution [21] | also measured
1 | O=c1[nH]c(=O)n([C@H]2O[C@@H](CO)[C@H](O)[C@H]2F)cc1Cl | 0.17 | 0.15 | 1.43 | 0.06 | 0.58 | 0.03 | 0.03 | 0.05 | 1.56 | 0.31 | 0.17 | 0.15 | 0.02 | 23.2 | 2.39 | 0.04 | 0.01 | 0.17 | 1.41 | 0.09 | Tissue distribution [17]: 1.41; Tissue distribution [22]: 0.43; Tissue distribution [23]: 0.13; Tissue distribution [24]: 0.18; Tissue distribution [25]: 0.01; Tissue distribution [26]: 1.02; Tissue distribution [27]: 0.01; Tissue distribution [28]: 0.53; Tissue distribution [29]: 1.08; Tissue distribution [30]: 1.48; Tissue distribution [31]: 0.27; Tissue distribution [32]: 0.07; Tissue distribution [33]: 0.34; Tissue distribution [34]: 2.62
2 | O=c1[nH]c(=O)n([C@H]2O[C@@H](CO)[C@H](O)[C@H]2F)cc1F | 0.08 | 0.08 | 1.54 | 0.02 | 0.54 | 0.009 | 0.01 | 0.02 | 1.71 | 0.07 | 0.18 | 0.06 | 0.005 | 21.9 | 3.37 | 0.11 | 0.01 | 0.35 | 1.43 | 0.02 | Total radioactivity [35]: 38.6%; Total urine activity [36]: 0.2%; Tissue distribution [37]: 8.72; Total radioactivity [38]: 16.3%; Total radioactivity [39]: 5.4%; Total radioactivity [40]: 4.5%; Tissue distribution [22]: 0.51; Tissue distribution [24]: 0.06; Tissue distribution [25]: 0.005; Tissue distribution [26]: 1.59; Total urine activity [41]: 0.8%; Tissue distribution [27]: 0.004; Tissue distribution [28]: 0.58; Tissue distribution [29]: 3.77; Total radioactivity [42]: 4.5%; Tissue distribution [31]: 0.38; Tissue distribution [32]: 0.02; Tissue distribution [33]: 0.29; Tissue distribution [34]: 5.26
